Results of several laboratories.
Each line is one published result; the experiments were not run side by side.
Target: Serine/threonine-protein kinase MARK1 (MARK1, Homo sapiens, UniProt Q9P0L2)
Observed: enzyme activity
Mode: inhibitor

Compound	assay	setting	remaining activity
CC(C)(C)c1nc(-c2cccc(NS(=O)(=O)c3c(F)cccc3F)c2F)c(-c2ccnc(N)n2)s1	radiometric	1 µM	90%
O=C(NCCCNc1nc(Nc2cccc(NC(=O)N3CCCC3)c2)ncc1Br)C1CCC1	radiometric	1 µM	-6%
O=C(Nc1cnn(-c2csc(C(=O)NC3COC3)c2)c1)Nc1c(F)cccc1Cl		5 µM	108%
CC(C)(O)[C@H]1CC[C@H](Nc2ccc3ncc(-c4cccc(C(F)(F)F)c4)n3n2)CC1		1 µM	102%
NS(=O)(=O)c1ccc(CNc2nc(Nc3cccc(CN4CCOCC4)c3)ncc2C2CC2)cc1	radiometric	1 µM	100%
CCCOc1ccc(OC)c(F)c1C(=O)c1ccc(C(=O)N[C@@H]2CNC[C@H]2NC(=O)c2ccc3[nH]ncc3c2)cc1		10 µM	21%
COc1cc(Cl)c(C(=O)N[C@@H](CN[C@H]2CC[C@@H](N)CC2)Cc2ccc(C#N)cc2)cc1-c1ccc(CN[C@H](C)c2ccc(C)cc2)o1		1 µM	148%
Cc1nn(CC(F)(F)F)cc1Nc1nccc(NCCc2cnc[nH]2)n1	radiometric	1 µM	109%
Cc1ccc(C(=O)Nc2ccc(CN3CCN(C)CC3)c(C(F)(F)F)c2)cc1C#Cc1cnc2cccnn12		23.5 nM	100%
c1cc(CN2CCOCC2)cc(Nc2ncc(C3CC3)c(NCCc3c[nH]cn3)n2)c1	radiometric	1 µM	1%
CC(C)(C)c1nc2c(s1)c1nc(N)ncc1c1ccc(NS(=O)(=O)c3c(F)cccc3F)c(F)c12	radiometric	1 µM	90%
Cn1c(=O)n(-c2ccc(C(C)(C)C#N)cc2)c2c3cc(-c4cnc5ccccc5c4)ccc3ncc21		10 µM	97%
NS(=O)(=O)c1ccc(CNc2ccnc(Nc3cccc(NC(=O)N4CCCC4)c3)n2)cc1	radiometric	1 µM	104%
Oc1cccc(-c2nc(N3CCOCC3)c3oc4ncccc4c3n2)c1		10 µM	91%
Cc1cnc(NC2CCOCC2)nc1-n1cnc(C(=O)NC(CN)c2cc(F)cc(Cl)c2)c1 (stereo not shown)	radiometric	1 µM	43%
O=C(Nc1cnn(-c2csc(C(=O)NC3COC3)c2)c1)Nc1ccccc1Cl		5 µM	96.3%
NS(=O)(=O)c1ccc(CNc2nc(Nc3cccc(CN4CCOCC4)c3)ncc2Br)cc1	radiometric	1 µM	66%
COc1cc(Nc2cnc(C#N)c(O[C@H](C)CN(C)C)n2)ncc1-c1cnn(C)c1	radiometric	10 µM	80%
CCN(CC)c1ccc(C2=NNC(=O)CC2C)cc1[N+](=O)[O-] (stereo not shown)		10 µM	102%
